The text below walks through data of ChEMBL document CHEMBL1156809, “Synthesis and anticonvulsant activities of (R)-N-(4'-substituted)benzyl 2-acetamido-3-methoxypropionamides” (J Med Chem, 2010).

Activity calls are given as the source filed them. The rule behind the calls is not given here.

Series [1] has as its system Mus musculus. Put plainly: Anticonvulsant activity against subcutaneous metrazole-induced seizures in albino CF1 mouse at 300 mg/kg, ip after 0.5 hrs. Format: functional, organism-based. On the set-up: dose 300 mg/kg. In short, it runs like this: (§1)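 Subcutaneous Metrazol seizure test under the NINDS ASP, using ip dosing to mice, typically at 300 mg/kg. Protection was assessed at 0.5 and 4 h.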

Series [2] can be described thus: Neurological toxicity in ip dosed albino CF1 mouse assessed as neurological impairment by rotarod test. It counts as organism-based. The conditions noted are these: in vivo. In a few lines: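 Neurological impairment was measured with the rotorod test in mice dosed intraperitoneally. The median dose (TD50, mg/kg) was determined only for compounds with significant MES activity.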

Series [3] relates to Mus musculus. The series is described as follows: Anticonvulsant activity in ip dosed albino CF1 mouse seizure model assessed as protection against hind limb extension by MES test. Format: functional. The conditions noted are these: albino CF1, Hindlimb. In a few lines:
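Maximal electroshock seizure test run by the NINDS ASP (Stables and Kupferberg procedures). Compounds were given intraperitoneally to mice, and the ED50 for seizure protection is reported in mg/kg.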

Series [4] concerns Rattus norvegicus. Put plainly: Anticonvulsant activity against subcutaneous metrazole-induced seizures in albino Sprague-Dawley rat at 300 mg/kg, ip after 0.5 hrs. Format: functional, organism-based. On the set-up: dose 300 mg/kg.
For series [5], the system named is Mus musculus. Put plainly: Anticonvulsant activity against subcutaneous metrazole-induced seizures in albino CF1 mouse at 300 mg/kg, ip after 4 hrs. Further details: dose 300 mg/kg. Format: functional, organism-based. In short, it runs like this: as §1
For series [6], the system named is Rattus norvegicus. Put plainly: Anticonvulsant activity against subcutaneous metrazole-induced seizures in albino Sprague-Dawley rat at 300 mg/kg, ip after 4 hrs. Format: functional, organism-based. Further details: dose 300 mg/kg.
Series [7] can be described thus: Behavioral toxicity in po dosed albino Sprague-Dawley rat. It counts as organism-based. The settings on record: in vivo. In short, it runs like this: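 Behavioral toxicity was recorded as observed effects in rats after oral administration, within the NINDS ASP screen.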
The subject of series [8] is Rattus norvegicus. Put plainly: Anticonvulsant activity in po dosed albino Sprague-Dawley rat seizure model assessed as protection against hind limb extension by MES test. Format: functional. The conditions noted are these: Hindlimb. In short, it runs like this: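 MES seizure protection was tested in Sprague Dawley rats dosed orally, through the NINDS ASP. The ED50 is expressed in mg/kg.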

In the case of `COC[C@H](NC(C)=O)C(=O)NCc1ccc(C=O)cc1`, the result in series [1], in series [4], in series [5] and in series [6] was inactive. Further, in series [2], the TD50 is more than 300 mg/kg. Moreover, the median effective dose (ED50) in series [3] was more than 300 mg/kg.
In the case of `COC[C@@H](NC(C)=O)C(=O)NCc1ccc(C(=O)O)cc1`, the outcome in series [1], in series [4], in series [5] and in series [6] was inactive. The TD50 in series [2] was more than 300 mg/kg. For the same compound, the ED50 in series [3] was more than 300 mg/kg.
Consider `CCc1ccc(CNC(=O)[C@H](COC)NC(C)=O)cc1`, for which the TD50 is more than 30 mg/kg in series [7] and 100 mg/kg in series [2]. The result in series [1], in series [4], in series [5] and in series [6] was inactive. The 50% effective dose (ED50) in series [3] was 100 mg/kg; in series [8], more than 30 mg/kg.
On to `COC[C@@H](NC(C)=O)C(=O)NCc1ccc(CNC(=O)OC(C)(C)C)cc1`, for which the outcome in series [1], in series [4], in series [5] and in series [6] was inactive. Moreover, in series [2], the TD50 is more than 300 mg/kg. In addition, the ED50 in series [3] was more than 300 mg/kg.
As to `COC[C@H](NC(C)=O)C(=O)NCc1ccc(N=[N+]=[N-])cc1`, the TD50 in series [7] is more than 30 mg/kg; in series [2], more than 300 mg/kg. Besides, the result in series [1], in series [4], in series [5] and in series [6] was inactive. Moreover, in series [3], the ED50 came to 100 mg/kg.
For `COC[C@@H](NC(C)=O)C(=O)NCc1ccc(C(=O)OC)cc1`, the outcome in series [1], in series [4], in series [5] and in series [6] was inactive. Also, the TD50 in series [2] was more than 300 mg/kg. Further, in series [3], the ED50 was 100 mg/kg.
In the case of `COC[C@@H](NC(C)=O)C(=O)NCc1ccc(C=O)cc1`, the outcome in series [1], in series [4], in series [5] and in series [6] was inactive. Further, the TD50 in series [2] is more than 300 mg/kg. Further, the ED50 in series [3] is more than 300 mg/kg.
For `COC[C@@H](NC(C)=O)C(=O)NCc1ccc([N+](=O)[O-])cc1`, the ED50 in series [3] was found to be 100 mg/kg.
As for `C=Cc1ccc(CNC(=O)[C@H](COC)NC(C)=O)cc1`, the outcome in series [1], in series [4], in series [5] and in series [6] was inactive. Moreover, the TD50 in series [2] is more than 300 mg/kg. The ED50 in series [3] was found to be 100 mg/kg.
With `COC[C@H](NC(C)=O)C(=O)NCc1ccc(C#C[Si](C)(C)C)cc1`, the TD50 in series [7] was more than 30 mg/kg; in series [2], 100 mg/kg. Moreover, the outcome in series [1], in series [4], in series [5] and in series [6] was inactive. Moreover, the ED50 in series [3] was 30 mg/kg; in series [8], more than 30 mg/kg.
With `COC[C@H](NC(C)=O)C(=O)NCc1ccc(C#N)cc1`, the figures for the TD50 in series [7] and in series [2] were more than 30 mg/kg and more than 300 mg/kg, respectively. The result in series [1], in series [4], in series [5] and in series [6] was inactive. The ED50 is 100 mg/kg in series [3] and more than 30 mg/kg in series [8].
On to `CCC1(c2ccccc2)C(=O)NC(=O)NC1=O`, for which the outcome in series [1], in series [4], in series [5] and in series [6] was inactive.
On to `COC[C@@H](NC(C)=O)C(=O)NCc1ccc(N)cc1`, for which the result in series [1], in series [4], in series [5] and in series [6] was inactive. Also, in series [2], the TD50 was more than 300 mg/kg. For the same compound, the ED50 in series [3] is more than 300 mg/kg.
As to `COC[C@@H](NC(C)=O)C(=O)NCc1ccc(Cl)cc1Cl`, the ED50 in series [3] is 30 mg/kg.
In the case of `COC[C@@H](NC(C)=O)C(=O)NCc1ccc(CCCO)cc1`, the outcome in series [1], in series [4], in series [5] and in series [6] was inactive. Besides, the TD50 in series [2] is more than 300 mg/kg. Besides, the ED50 in series [3] was more than 300 mg/kg.
As for `COC[C@@H](NC(C)=O)C(=O)NCc1ccc(N=C=S)cc1`, the ED50 in series [3] was determined as 24 mg/kg.
On to `CC#Cc1ccc(CNC(=O)[C@@H](COC)NC(C)=O)cc1`, for which the result in series [1], in series [4], in series [5] and in series [6] was inactive. The TD50 in series [2] worked out at 30 mg/kg. In series [3], the ED50 worked out at 10 mg/kg.
Turning to `COC[C@@H](NC(C)=O)C(=O)NCc1ccc(C#C[Si](C)(C)C)cc1`, the outcome in series [1], in series [4], in series [5] and in series [6] was inactive. Further, the TD50 in series [2] was found to be 3 mg/kg. In series [3], the ED50 was more than 3 mg/kg.
`C#Cc1ccc(CNC(=O)[C@H](COC)NC(C)=O)cc1`: the result in series [1], in series [4], in series [5] and in series [6] was inactive. Besides, the TD50 in series [2] was more than 300 mg/kg. In addition, the ED50 in series [3] was more than 300 mg/kg.
Turning to `COC[C@@H](NC(C)=O)C(=O)NCc1cccc(OC(F)(F)F)c1`, the result in series [1], in series [4], in series [5] and in series [6] was inactive. Besides, the TD50 in series [2] is 30 mg/kg. Also, in series [3], the ED50 is 10 mg/kg.
As to `COC[C@H](NC(C)=O)C(=O)NCc1ccccc1`, the figures for the TD50 in series [7] and in series [2] were more than 30 mg/kg and more than 300 mg/kg, respectively. In addition, the outcome in series [1], in series [4], in series [5] and in series [6] was inactive.
Turning to `COC[C@@H](NC(C)=O)C(=O)NCc1ccc(S(N)(=O)=O)cc1`, the result in series [1], in series [4], in series [5] and in series [6] was inactive. The TD50 in series [2] is more than 300 mg/kg. For the same compound, the ED50 in series [3] is more than 300 mg/kg.
`COC[C@@H](NC(C)=O)C(=O)NCc1ccc(CN)cc1.Cl`: the result in series [1], in series [4], in series [5] and in series [6] was inactive. The TD50 in series [2] was more than 300 mg/kg. For the same compound, the ED50 in series [3] was more than 300 mg/kg.
Consider `COC[C@@H](NC(C)=O)C(=O)NCc1ccc(C#CC(C)(C)C)cc1`, for which the result in series [1], in series [4], in series [5] and in series [6] was inactive. Also, the TD50 in series [2] came out at 30 mg/kg. Moreover, the ED50 in series [3] is more than 300 mg/kg.

A word on the TD50: it is the dose at which the toxic effect under study appears in half of the subjects. The term ED50 denotes the midpoint of the dose-response relation.
